Converted amounts (≈) assume the structure as drawn.
Columns and labels:
[1] = system: Klebsiella pneumoniae; test: Antimicrobial activity against Klebsiella pneumoniae by broth microdilution method; assay type: functional
Summary of the method: (§1)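 CLSI M7-A7 broth microdilution, two-fold serial dilutions 800 down to 1.5625 μg/mL in Mueller–Hinton broth, pH 7. Compounds dissolved in DMSO; DMSO-only solvent control. Overnight cultures at 35 ± 1 °C, inoculum matched to McFarland 0.5, final 0.5-2.5 × 10^5 cfu/mL. MIC taken as last well without growth, µg/mL. Run twice. Chloramphenicol reference.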

[2] = system: Candida tropicalis; test: Antimicrobial activity against Candida tropicalis by broth microdilution method; assay type: functional
Summary of the method: (§2)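 Yeasts grown overnight at 35 ± 1 °C in Sabouraud dextrose broth. Tested by CLSI M7-A7 broth microdilution in Sabouraud dextrose broth, pH 7, two-fold serial dilutions 800 down to 1.5625 μg/mL of DMSO-dissolved compound. DMSO-only control. Inoculum matched to McFarland 0.5, final 0.5-2.5 × 10^5 cfu/mL. MIC is last well without growth, µg/mL. Duplicate readings. Ketoconazole reference.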

[3] = system: Escherichia coli; test: Antimicrobial activity against Escherichia coli 35218 by broth microdilution method; assay type: functional; summary of the method: as §1
[4] = system: Enterococcus faecalis; test: Antimicrobial activity against Enterococcus faecalis by broth microdilution method; assay type: functional; summary of the method: as §1
[5] = system: Proteus vulgaris; test: Antimicrobial activity against Proteus vulgaris by broth microdilution method; assay type: functional; summary of the method: as §1
[6] = system: Candida albicans; test: Antimicrobial activity against Candida albicans by broth microdilution method; assay type: functional; summary of the method: as §2
[7] = system: Escherichia coli; test: Antimicrobial activity against Escherichia coli 25922 by broth microdilution method; assay type: functional; summary of the method: as §1
[8] = system: Listeria monocytogenes; test: Antimicrobial activity against Listeria monocytogenes by broth microdilution method; assay type: functional; summary of the method: as §1
[9] = system: Pseudomonas aeruginosa; test: Antimicrobial activity against Pseudomonas aeruginosa by broth microdilution method; assay type: functional; summary of the method: as §1
[10] = system: Staphylococcus aureus; test: Antimicrobial activity against Staphylococcus aureus by broth microdilution method; assay type: functional; summary of the method: as §1
[11] = system: Bacillus subtilis; test: Antimicrobial activity against Bacillus subtilis by broth microdilution method; assay type: functional; summary of the method: as §1
[12] = system: Nakaseomyces glabratus; test: Antimicrobial activity against Candida glabrata by broth microdilution method; assay type: functional; summary of the method: as §2
[13] = system: Salmonella typhimurium; test: Antimicrobial activity against Salmonella Typhimurium by broth microdilution method; assay type: functional, Salmonella enterica subsp. enterica serovar Typhimurium; conditions: Salmonella enterica; summary of the method: as §1
[14] = Toxicity in Artemia salina after 24 hrs; assay type: organism-based; conditions: in vivo

| SMILES | MIC [1] [µg/mL] | MIC [2] [µg/mL] | MIC [3] [µg/mL] | MIC [4] [µg/mL] | MIC [5] [µg/mL] | MIC [6] [µg/mL] | MIC [7] [µg/mL] | MIC [8] [µg/mL] | MIC [9] [µg/mL] | MIC [10] [µg/mL] | MIC [11] [µg/mL] | MIC [12] [µg/mL] | MIC [13] [µg/mL] | LC50 at 24 h [14] [µg/mL] |
| --- | --- | --- | --- | --- | --- | --- | --- | --- | --- | --- | --- | --- | --- | --- |
| N#Cc1ccc(/C=N/NC(=O)c2ccc(-c3nc4ccccc4[nH]3)cc2)cc1 | 12.5 (≈ 34.2 µM) | 50 (≈ 137 µM) | 25 (≈ 68.4 µM) | 12.5 (≈ 34.2 µM) | 50 (≈ 137 µM) | 100 (≈ 274 µM) | 100 (≈ 274 µM) | 200 (≈ 547 µM) | 50 (≈ 137 µM) | 25 (≈ 68.4 µM) | 50 (≈ 137 µM) | 100 (≈ 274 µM) | 12.5 (≈ 34.2 µM) | – |
| O=C(N[C@H](CO)[C@H](O)c1ccc([N+](=O)[O-])cc1)C(Cl)Cl [CHLORAMPHENICOL] | 12.5 (≈ 38.7 µM) | – | 12.5 (≈ 38.7 µM) | 12.5 (≈ 38.7 µM) | 50 (≈ 155 µM) | – | 12.5 (≈ 38.7 µM) | 50 (≈ 155 µM) | 50 (≈ 155 µM) | 12.5 (≈ 38.7 µM) | 12.5 (≈ 38.7 µM) | – | 12.5 (≈ 38.7 µM) | – |
| CC(=O)N1CCN(c2ccc(OCC3COC(Cn4ccnc4)(c4ccc(Cl)cc4Cl)O3)cc2)CC1 (configuration not stated) [KETOCONAZOLE] | – | 50 (≈ 94.1 µM) | – | – | – | 50 (≈ 94.1 µM) | – | – | – | – | – | 25 (≈ 47 µM) | – | – |
| O=C(N/N=C/c1ccc(Cl)cc1)c1ccc(-c2nc3ccccc3[nH]2)cc1 | 12.5 (≈ 33.3 µM) | 50 (≈ 133 µM) | 25 (≈ 66.7 µM) | 12.5 (≈ 33.3 µM) | 25 (≈ 66.7 µM) | 50 (≈ 133 µM) | 100 (≈ 267 µM) | 100 (≈ 267 µM) | 25 (≈ 66.7 µM) | 12.5 (≈ 33.3 µM) | 25 (≈ 66.7 µM) | 50 (≈ 133 µM) | 6.25 (≈ 16.7 µM) | > 1000 |
| O=C(N/N=C/c1ccc(C(F)(F)F)cc1)c1ccc(-c2nc3ccccc3[nH]2)cc1 | 25 (≈ 61.2 µM) | 50 (≈ 122 µM) | 25 (≈ 61.2 µM) | 12.5 (≈ 30.6 µM) | 50 (≈ 122 µM) | 100 (≈ 245 µM) | 100 (≈ 245 µM) | 200 (≈ 490 µM) | 50 (≈ 122 µM) | 25 (≈ 61.2 µM) | 50 (≈ 122 µM) | 100 (≈ 245 µM) | 12.5 (≈ 30.6 µM) | – |
| Cc1ccc(/C=N/NC(=O)c2ccc(-c3nc4ccccc4[nH]3)cc2)cc1 | 12.5 (≈ 35.3 µM) | 100 (≈ 282 µM) | 25 (≈ 70.5 µM) | 12.5 (≈ 35.3 µM) | 25 (≈ 70.5 µM) | 100 (≈ 282 µM) | 100 (≈ 282 µM) | 200 (≈ 564 µM) | 50 (≈ 141 µM) | 25 (≈ 70.5 µM) | 50 (≈ 141 µM) | 100 (≈ 282 µM) | 6.25 (≈ 17.6 µM) | > 1000 |
| CN(C)c1ccc(/C=N/NC(=O)c2ccc(-c3nc4ccccc4[nH]3)cc2)cc1 | 50 (≈ 130 µM) | 100 (≈ 261 µM) | 25 (≈ 65.2 µM) | 25 (≈ 65.2 µM) | 50 (≈ 130 µM) | 100 (≈ 261 µM) | 100 (≈ 261 µM) | 200 (≈ 522 µM) | 25 (≈ 65.2 µM) | 50 (≈ 130 µM) | 25 (≈ 65.2 µM) | 50 (≈ 130 µM) | 25 (≈ 65.2 µM) | – |
| O=C(N/N=C/c1ccc([N+](=O)[O-])cc1)c1ccc(-c2nc3ccccc3[nH]2)cc1 | 25 (≈ 64.9 µM) | 100 (≈ 259 µM) | 25 (≈ 64.9 µM) | 25 (≈ 64.9 µM) | 50 (≈ 130 µM) | 50 (≈ 130 µM) | 100 (≈ 259 µM) | 200 (≈ 519 µM) | 50 (≈ 130 µM) | 25 (≈ 64.9 µM) | 50 (≈ 130 µM) | 100 (≈ 259 µM) | 12.5 (≈ 32.4 µM) | – |
| O=C(N/N=C/c1ccc(Br)cc1)c1ccc(-c2nc3ccccc3[nH]2)cc1 | 12.5 (≈ 29.8 µM) | 50 (≈ 119 µM) | 25 (≈ 59.6 µM) | 12.5 (≈ 29.8 µM) | 25 (≈ 59.6 µM) | 100 (≈ 239 µM) | 50 (≈ 119 µM) | 200 (≈ 477 µM) | 25 (≈ 59.6 µM) | 25 (≈ 59.6 µM) | 25 (≈ 59.6 µM) | 100 (≈ 239 µM) | 12.5 (≈ 29.8 µM) | > 1000 |

The next lines start with results.

| MIC [1] [µg/mL] | MIC [2] [µg/mL] | MIC [3] [µg/mL] | MIC [4] [µg/mL] | MIC [5] [µg/mL] | MIC [6] [µg/mL] | MIC [7] [µg/mL] | MIC [8] [µg/mL] | MIC [9] [µg/mL] | MIC [10] [µg/mL] | MIC [11] [µg/mL] | MIC [12] [µg/mL] | MIC [13] [µg/mL] | SMILES | LC50 at 24 h [14] [µg/mL] |
| --- | --- | --- | --- | --- | --- | --- | --- | --- | --- | --- | --- | --- | --- | --- |
| 25 (≈ 70.1 µM) | 100 (≈ 281 µM) | 25 (≈ 70.1 µM) | 25 (≈ 70.1 µM) | 25 (≈ 70.1 µM) | 100 (≈ 281 µM) | 100 (≈ 281 µM) | 400 (≈ 1120 µM) | 25 (≈ 70.1 µM) | 50 (≈ 140 µM) | 25 (≈ 70.1 µM) | 100 (≈ 281 µM) | 25 (≈ 70.1 µM) | O=C(N/N=C/c1ccc(O)cc1)c1ccc(-c2nc3ccccc3[nH]2)cc1 | – |
| 25 (≈ 67.5 µM) | 50 (≈ 135 µM) | 25 (≈ 67.5 µM) | 12.5 (≈ 33.7 µM) | 50 (≈ 135 µM) | 100 (≈ 270 µM) | 50 (≈ 135 µM) | 200 (≈ 540 µM) | 25 (≈ 67.5 µM) | 25 (≈ 67.5 µM) | 25 (≈ 67.5 µM) | 50 (≈ 135 µM) | 6.25 (≈ 16.9 µM) | COc1ccc(/C=N/NC(=O)c2ccc(-c3nc4ccccc4[nH]3)cc2)cc1 | – |
| 25 (≈ 73.4 µM) | 100 (≈ 294 µM) | 25 (≈ 73.4 µM) | 12.5 (≈ 36.7 µM) | 50 (≈ 147 µM) | 50 (≈ 147 µM) | 100 (≈ 294 µM) | 400 (≈ 1180 µM) | 25 (≈ 73.4 µM) | 25 (≈ 73.4 µM) | 25 (≈ 73.4 µM) | 100 (≈ 294 µM) | 12.5 (≈ 36.7 µM) | O=C(N/N=C/c1ccccc1)c1ccc(-c2nc3ccccc3[nH]2)cc1 | – |
| 25 (≈ 69.8 µM) | 50 (≈ 140 µM) | 25 (≈ 69.8 µM) | 25 (≈ 69.8 µM) | 50 (≈ 140 µM) | 100 (≈ 279 µM) | 50 (≈ 140 µM) | 200 (≈ 558 µM) | 50 (≈ 140 µM) | 50 (≈ 140 µM) | 25 (≈ 69.8 µM) | 100 (≈ 279 µM) | 6.25 (≈ 17.4 µM) | O=C(N/N=C/c1ccc(F)cc1)c1ccc(-c2nc3ccccc3[nH]2)cc1 | – |
| 50 (≈ 130 µM) | 200 (≈ 520 µM) | 50 (≈ 130 µM) | 50 (≈ 130 µM) | 100 (≈ 260 µM) | 200 (≈ 520 µM) | 200 (≈ 520 µM) | 400 (≈ 1040 µM) | 100 (≈ 260 µM) | 50 (≈ 130 µM) | 50 (≈ 130 µM) | 200 (≈ 520 µM) | 25 (≈ 65 µM) | O=C(O)c1ccc(/C=N/NC(=O)c2ccc(-c3nc4ccccc4[nH]3)cc2)cc1 | – |
